Laboratory results: article PMC6425477 (ACS chemical biology, 2018)
Blank lines part the entries; values can stand above or below the compound they belong to.

Experiments:
D456 GBM PDX cells [1] = experiment: Glucose uptake; type: cell-based, human
Procedure, shortened: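 D456 GBM PDX cells were given test compound over a range of concentrations. Glucose uptake was read by 2-NBDG, per the manufacturer's protocol. IC50 for glucose uptake came from a curve-fit model.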

D456 GBM PDX cells [2] = experiment: Cell growth; type: cell-based, human
Procedure, shortened: (§1)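 D456 pediatric primary GBM PDX cells and normal human astrocytes were treated in the same manner with test compound (DMSO stock) at 5, 20 and 50 μM for 7 days. Growth was read by cell titer. IC50 came from non-linear regression. D456 and NHA were compared by one-way ANOVA with Dunnett's multiple comparisons.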

D456 GBM PDX cells [3] = experiment: 2-deoxyglucose; type: cell-based, human
GBM PDX cells = experiment: Extracellular flux analysis glycolytic stress test; type: cell-based, human; conditions: 50 μM; for increase in ECAR following the addition of oligomycin: 4 hours
Procedure, shortened: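 Glycolysis stress test on a Seahorse XF96 flux analyzer in GBM PDX cells. Cells were glucose-starved with test compound at 50 μM for 4 h, then given glucose, oligomycin and 2-DG in turn. Glycolysis = ECAR after glucose minus basal. Capacity and reserve are derived from ECAR before and after 2-DG and oligomycin. Two experiments, n=6; mean ± sem; Student's t-test versus control.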

[4] = system: normal human astrocytes (NHAs); experiment: Cell growth / toxicity in normal human astrocytes; type: cell-based; conditions: for growth inhibition of GBM PDX cells compared to NHAs: D456 GBM PDX vs NHAs, 5, 20, 50 μM, 7 days
Procedure, shortened: as §1

[5] = system: GBM PDX cell lines, D456, GBM157, and 1016; experiment: 2-NBDG glucose uptake in three GBM PDX cell lines; type: cell-based, human; conditions: 50 μM; all cells tested (D456, GBM157, 1016)
Procedure, shortened: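 2-NBDG uptake in D456, GBM157 and 1016 GBM PDX cells, run per the manufacturer's protocol. Test compound (DMSO stock) at 50 μM. Data averaged from 2 experiments with n=3 per group. Compared by one-way ANOVA with Tukey's multiple comparisons.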

GLUT1 = conditions: pharmacological inhibition of GLUT1; cited from earlier work
[6] = dose-response, Supporting Information Figure 3c

Structure (SMILES): O=c1c(-c2ccc(O)cc2)coc2cc(O)cc(O)c12 [genistein, reference compound]
inhibition of glucose uptake (in words) (D456 GBM PDX cells [1]; D456 GBM PDX cells, Supporting Information Figures 4 and 5): inhibited glucose uptake
GBM PDX cell growth (in words) (D456 GBM PDX cells [2]; GBM PDX cells, line not given, Supplementary Figure 5b): did reduce GBM PDX cell growth

IC50 (D456 GBM PDX cells [1]; read-out: IC50 for glucose uptake, Supporting Information Figure 3c): 33 µM
Structure (SMILES): O=C1CC(c2cccc3[nH]ccc23)c2ccc(NC(=O)c3cccnc3)cc2N1 (stereo not shown) [SRI-37684]
decrease in glucose uptake (2-DG) (D456 GBM PDX cells [3]): ~50%
glucose uptake compared to control (2-DG) (D456 GBM PDX cells [3]): 50%
glycolytic capacity (ECAR before 2-DG minus ECAR after 2-DG) (GBM PDX cells): decrease
glycolytic reserve capacity (ECAR after Oligo minus ECAR before Oligo) (GBM PDX cells): decrease
increase in ECAR following the addition of oligomycin (GBM PDX cells): inhibited an increase in ECAR
toxicity to NHAs [4]: minimal toxicity
growth inhibition of GBM PDX cells compared to NHAs [4]: significantly stronger growth inhibition
inhibition of glucose uptake (2-NBDG) [5]: 40–50%
IC50 (D456 GBM PDX cells [2]; read-out: IC50 for growth inhibition, D456 GBM PDX cells, 7 days): 8.6 µM

Structure (SMILES): O=C(Oc1cccc(F)c1OC(=O)c1cccc(O)c1)c1cccc(O)c1 [WZB117, 2-Fluoro-6-(m-hydroxybenzoyloxy) Phenyl m-Hydroxybenzoate]
tumor formation capabilities of TICs (GLUT1): decrease the tumor formation capabilities of TICs

Structure (SMILES): O=C1CC(c2ccc(-c3ccn[nH]3)s2)c2cc(N3CCNC3=O)ccc2N1 (stereo not shown) [SRI-37683]
decrease in glucose uptake (2-DG) (D456 GBM PDX cells [3]): approximately 40%
glucose uptake compared to control (2-DG) (D456 GBM PDX cells [3]): 60%
glycolytic capacity (ECAR before 2-DG minus ECAR after 2-DG) (GBM PDX cells): decrease
glycolytic reserve capacity (ECAR after Oligo minus ECAR before Oligo) (GBM PDX cells): decrease
increase in ECAR following the addition of oligomycin (GBM PDX cells): inhibited an increase in ECAR
ECAR ascribed to glycolysis after injection of glucose (GBM PDX cells; 4 hours glucose starvation before glucose): significantly inhibited
toxicity to NHAs [4]: minimal toxicity
growth inhibition of GBM PDX cells compared to NHAs [4]: significantly stronger growth inhibition
plateau of glucose uptake inhibition (D456 GBM PDX cells [1]; [6]): ~50%
threshold concentration at which glucose uptake inhibition plateaus (D456 GBM PDX cells [1]; [6]): approximately 3 μM
inhibition of glucose uptake (2-NBDG) [5]: 40–50%
inhibition of D456 GBM PDX cell growth (in words) (D456 GBM PDX cells [2]; 5 μM): almost completely inhibited
